From PMC6889762 (Toxicology Reports, 2019)

Columns and labels:
Ferrous ion = experiment: Ferrous ion
Method in brief: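 FeCl2 (0.6 mM stock) added to the test compound solution; iron complex formation measured spectrophotometrically at 522 nm. Chelated Fe2+ % = (1 − As/Ac) × 100, where Ac is the control absorbance. IC50 came from a plot of % against concentration. Triplicate, mean ± SD.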

DPPH radical scavenging = experiment: DPPH radical scavenging
Method in brief: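 Ethanolic DPPH (0.1 mM stock) added to the test compound in ethanol (10−30 μg/mL). Incubated 30 min in the dark, absorbance read at 517 nm. Scavenging % = (1 − As/Ac) × 100. IC50 was obtained by plotting % against concentration. Triplicate analyses, mean ± SD.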

Fe3+ reducing ability = settings: for Fe^3+ reducing (absorbance): 20 μg/mL, absorbance at 700 nm
Cu2+ reducing ability = settings: for Cu^2+ reducing (absorbance): 20 μg/mL, absorbance at 450 nm; for Cu^2+ ions reducing ability (absorbance): running text: at 30 μg/mL concentration, 450 nm
Method in brief: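 CUPRAC assay: CuCl2 (10 mM stock), neocuproine (7.5 mM stock) and 1.0 M acetate buffer were added to the test compound (10−30 μg/mL). The mixture was made up with deionized water, tubes were closed and left at room temperature, and absorbance was read at 450 nm. Higher absorbance means greater reducing ability. Triplicate runs, mean ± SD.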

[1] = Fe3+-TPTZ reducing ability; settings: for Fe^3+-TPTZ reducing (absorbance): 20 μg/mL, absorbance at 593 nm
[2] = DMPD radical cation scavenging
Method in brief: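 DMPD solution (0.1 M stock) added to 0.1 M acetate buffer, pH 5.3, containing the test compound (10−30 μg/mL). FeCl3 (50 mM stock) was then added and absorbance measured at 505 nm. Scavenging % = (1 − As/Ac) × 100. IC50 was read from a plot of % against concentration. Triplicate, mean ± SD.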

[3] = Superoxide anion radical scavenging
Method in brief: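 Superoxide generated in a methionine–riboflavin system under illumination and detected by NBT reduction at 560 nm. Scavenging % = (1 − As/Ac) × 100 against a compound-free control. IC50 was estimated from a plot of % against test compound concentration. Triplicate, mean ± SD.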

[4] = ABTS radical cation scavenging
Method in brief: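 Radical cation generated from 2.0 mM ABTS in deionized water with 2.3 mM K2S2O8, then diluted with pH 7.4 buffer to absorbance 0.750 ± 0.025. Test compound (10−30 μg/mL) mixed with the radical solution; residual absorbance read at 734 nm. Scavenging % = (1 − As/Ac) × 100. IC50 was taken from a plot of % against concentration. Triplicate runs, mean ± SD.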

[5] = biological target: acetylcholinesterase (AChE) (Electrophorus electricus, UniProt O42275); experiment: AChE inhibition; format: biochemical, Electric eel
Chain of acetylcholinesterase (AChE) (O42275 24-633): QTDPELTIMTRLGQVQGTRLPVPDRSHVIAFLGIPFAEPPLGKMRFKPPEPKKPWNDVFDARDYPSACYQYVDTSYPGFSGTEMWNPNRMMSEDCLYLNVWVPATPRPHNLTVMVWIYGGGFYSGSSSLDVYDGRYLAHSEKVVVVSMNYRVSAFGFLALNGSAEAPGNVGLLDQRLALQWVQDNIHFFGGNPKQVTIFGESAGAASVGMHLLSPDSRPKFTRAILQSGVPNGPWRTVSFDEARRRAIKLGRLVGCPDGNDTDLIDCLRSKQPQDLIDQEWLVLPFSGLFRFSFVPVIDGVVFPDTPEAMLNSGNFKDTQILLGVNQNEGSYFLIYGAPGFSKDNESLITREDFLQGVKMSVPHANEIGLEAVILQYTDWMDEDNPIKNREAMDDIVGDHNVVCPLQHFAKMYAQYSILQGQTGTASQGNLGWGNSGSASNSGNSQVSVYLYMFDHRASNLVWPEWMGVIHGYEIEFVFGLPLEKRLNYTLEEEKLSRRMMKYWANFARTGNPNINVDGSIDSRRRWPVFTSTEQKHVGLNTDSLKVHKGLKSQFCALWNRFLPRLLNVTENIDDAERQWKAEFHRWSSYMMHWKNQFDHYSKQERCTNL

[6] = biological target: butyrylcholinesterase (BChE) (Equus caballus, UniProt P81908); experiment: biochemical; set-up: species or system equine
Chain of butyrylcholinesterase (BChE) (P81908 whole entry): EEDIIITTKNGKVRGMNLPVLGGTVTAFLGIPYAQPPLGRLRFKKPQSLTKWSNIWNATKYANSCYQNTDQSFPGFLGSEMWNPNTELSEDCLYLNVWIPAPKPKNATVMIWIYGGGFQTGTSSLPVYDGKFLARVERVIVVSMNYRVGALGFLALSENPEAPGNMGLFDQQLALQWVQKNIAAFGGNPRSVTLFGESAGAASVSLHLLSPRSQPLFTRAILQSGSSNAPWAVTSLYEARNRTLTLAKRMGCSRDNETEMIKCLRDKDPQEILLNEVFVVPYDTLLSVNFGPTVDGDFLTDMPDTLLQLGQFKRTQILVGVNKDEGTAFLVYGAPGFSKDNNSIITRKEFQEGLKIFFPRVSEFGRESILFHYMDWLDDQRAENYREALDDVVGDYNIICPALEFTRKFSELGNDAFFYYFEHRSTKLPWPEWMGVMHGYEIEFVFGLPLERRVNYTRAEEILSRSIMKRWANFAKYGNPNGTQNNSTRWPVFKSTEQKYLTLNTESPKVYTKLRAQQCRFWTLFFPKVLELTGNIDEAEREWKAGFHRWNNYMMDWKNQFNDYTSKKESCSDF

Metal chelating (Fe^2+) IC50 (Ferrous ion) [µg/mL]	DPPH· scavenging IC50 (DPPH radical scavenging) [µg/mL]	O2^•− scavenging IC50 [3] [µg/mL]	ABTS^•+ scavenging IC50 [4] [µg/mL]	Structure (SMILES)	Fe^3+ reducing (absorbance) (Fe3+ reducing ability)	Cu^2+ reducing (absorbance) (Cu2+ reducing ability)	Cu^2+ ions reducing ability (absorbance) (Cu2+ reducing ability)	Fe^3+-TPTZ reducing (absorbance) [1]	DMPD^•+ scavenging IC50 [2] [µg/mL]	Fe^3+ reducing ability (absorbance) (Fe3+ reducing ability; concentration not given, 700 nm)	IC50 [5] [nM]	Ki [5] [nM]	FRAP effects (absorbance) ([1]; concentration not given, 593 nm)	IC50 [6] [nM]	DMPD^•+ scavenging activity [2]
6.24	–	–	–	O=C(O)CN(CCN(CC(=O)O)CC(=O)O)CC(=O)O [EDTA]	–	–	–	–	–	–	–	–	–	–	–
8.05	8.01	30.13	4.30	Cc1c(C)c2c(c(C)c1O)CCC(C)(C(=O)O)O2 (stereo not drawn) [Trolox, trolox]	1.148	0.825	0.825	1.973	22.35	–	–	–	–	–	–
27.72	9.76	21.01	5.02	Cc1c(C)c2c(c(C)c1O)CC[C@@](C)(CCC[C@H](C)CCC[C@H](C)CCCC(C)C)O2 [α-Tocopherol, α-tocopherol]	0.802	0.564	0.564	1.473	–	–	–	–	–	–	did not demonstrate scavenging activity

Structure (SMILES)	Metal chelating (Fe^2+) IC50 (Ferrous ion) [µg/mL]	DPPH· scavenging IC50 (DPPH radical scavenging) [µg/mL]	O2^•− scavenging IC50 [3] [µg/mL]	ABTS^•+ scavenging IC50 [4] [µg/mL]	Fe^3+ reducing (absorbance) (Fe3+ reducing ability)	Cu^2+ reducing (absorbance) (Cu2+ reducing ability)	Cu^2+ ions reducing ability (absorbance) (Cu2+ reducing ability)	Fe^3+-TPTZ reducing (absorbance) [1]	DMPD^•+ scavenging IC50 [2] [µg/mL]	Fe^3+ reducing ability (absorbance) (Fe3+ reducing ability; concentration not given, 700 nm)	IC50 [5] [nM]	Ki [5] [nM]	FRAP effects (absorbance) ([1]; concentration not given, 593 nm)	IC50 [6] [nM]	DMPD^•+ scavenging activity [2]
CC(=O)c1c(O)c(C)c(O)c2c1OC1=CC(=O)C(C(C)=O)C(=O)C12C (stereo not drawn) [Usnic acid]	18.68	49.50	20.38	10.41	0.278	0.277	0.277	1.293	33.00	0.278	1.27	0.239	1.293	3.4	–
